Data published in PubChem BioAssay AID624038 (The Scripps Research Institute Molecular Screening Center, 2012).
Hit rate of the full screen: of about 360,000 compounds, about 1,100 (0.31%) were called active.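 The calls were made as follows: active = activation above the run cutoff, the mean activation of all test compounds plus 3 SD (cut at about 18% in these data); inactive = the rest.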 This excerpt belongs to a sample that is enriched for actives.

Molecular target: Muscarinic acetylcholine receptor M5 (Homo sapiens) (UniProt P08912)
Sequence (P08912 whole entry, looked up): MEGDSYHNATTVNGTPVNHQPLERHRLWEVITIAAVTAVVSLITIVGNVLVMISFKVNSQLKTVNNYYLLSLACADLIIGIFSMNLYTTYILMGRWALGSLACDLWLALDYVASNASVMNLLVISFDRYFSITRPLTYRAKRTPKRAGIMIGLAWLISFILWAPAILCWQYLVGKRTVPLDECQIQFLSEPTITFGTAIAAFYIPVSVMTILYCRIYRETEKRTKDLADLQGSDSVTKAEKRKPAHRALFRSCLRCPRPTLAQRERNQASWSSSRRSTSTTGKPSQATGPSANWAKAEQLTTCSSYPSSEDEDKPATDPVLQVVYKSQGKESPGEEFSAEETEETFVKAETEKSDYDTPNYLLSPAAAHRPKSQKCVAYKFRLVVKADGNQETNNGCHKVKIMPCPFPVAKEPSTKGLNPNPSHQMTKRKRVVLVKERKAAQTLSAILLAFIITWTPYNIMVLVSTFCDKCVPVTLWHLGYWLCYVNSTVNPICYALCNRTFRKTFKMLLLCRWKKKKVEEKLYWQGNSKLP
Assay: human M5 muscarinic receptor positive allosteric modulators, primary screen, CHO-K1 cells, Fluo-8 calcium fluorescence (AID 624038)
Details: CHO-K1 hM5, Fluo-8 calcium, ACh EC20 PAM; at 3 µM; hits give high values; 0% = ACh EC20, 100% = ACh EC100
How it was run: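 system = human M5 receptor in CHO-K1 cells | reagent = EC20 acetylcholine as agonist stimulus | compound dosing = single-point, 3 µM nominal | incubation = Fluo-8 loading 80 min at 37 °C plus 30 min room temperature | detection = Fluo-8 calcium dye fluorescence, kinetic read | benchmarks = low control EC20 acetylcholine (0%), high control EC100 acetylcholine (100%)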

activation, active:
CCOC(=O)c1cnc(-n2nc(C)cc2C)nc1-n1nc(C)cc1C 37.3%
O=C(Nc1ccc(Cl)cn1)Nc1cccs1 29.7%
CCOc1ccc(NC(=O)CCC(=O)NNC(=O)NC2CCCCC2)cc1 21.3%
Nc1ccn(CC(=O)N2CCN(c3ccccn3)CC2)c(=O)n1 19%
CCCC1=Nc2cc(C(=O)NCc3ccco3)ccc2Sc2ccccc21 19.8%
CN(C)Cc1c(C#N)c2ccccc2n1C 18.2%
CCNC(=S)NNC(=O)C1CCN(Cc2ccccc2)CC1 22.7%
N#Cc1c(-c2ccccc2)c(-c2ccccc2)n[nH]c1=O 20.6%
CC(C)(C)NC(=O)CN(C(=O)c1ccc(Cl)nc1)c1cccc2ccccc12 22.9%
OCC[C@H]1C[C@H](O)[C@@H](O)[C@]2(CCCCO2)O1 19.8%
Cc1ccc(C)c(-n2c(SCC(=O)O)nc3sc4c(c3c2=O)CCCC4)c1 20.4%
Cc1c(-c2cccc(Cl)c2)nc2ccccc2c1C(=O)OCC(=O)N(C)C1CCS(=O)(=O)C1 (stereo not drawn) 20.2%
COc1ccc(NC(=O)CS(=O)(=O)c2ccccc2)cc1 18.2%
Cc1cccc(Nc2nc(-c3ccccc3)cs2)n1 22.1%
CCOc1ccc(C(=O)NC2CCN(C(=O)Nc3ccccc3OC)CC2)cc1 19.6%
C=CCN1C(=O)c2ccc(C(=O)N3CCC(C(=O)OCC)CC3)cc2C1=O 44.4%
COC(c1ccccc1)c1nnc(CCC(=O)N2CCN(CCOc3ccccc3)CC2)o1 (stereo not drawn) 20%

activation, inactive:
CCn1ccnc1CN(C)C(=O)c1ccc2nc(Cc3ccc(OC)cc3)oc2c1 -3.69%
Cc1nn(C)c(C)c1Sc1ccccc1N -3.24%
O=C(c1ccco1)N1CCN(CCOc2ccccc2)CC1 2.94%
CCN(C(=O)CSc1nnc(-c2ccncc2)o1)c1ccccc1 -1.49%
O=S(=O)(NCCc1ccncc1)c1ccccc1 8.02%
Cc1ccccc1C(=O)Nc1ccccc1Sc1ccccc1 -14.3%
CC(C)C(=O)Nc1ccc2c(c1)oc1ccccc12 -7.04%
CCCCN(CC)CCNC(=O)c1[nH]c(C)c(C(C)=O)c1C -11.2%
CN(C)c1ccc(NC(=S)N(CCc2ccccc2)C2CC(=O)N(c3c(Cl)cccc3Cl)C2=O)cc1 (stereo not drawn) 8.56%
CCC(=O)c1ccc(OCC(O)CN2CCN(c3cccc(C(F)(F)F)c3)CC2)cc1 (stereo not drawn) -10.8%
COc1ccccc1C(=O)Nc1ccc(OCC(=O)N2CCCCC2)cc1 1%
CC(=O)N1c2ccc(S(=O)(=O)N3CCC(C(=O)NC4CCCCC4C)CC3)cc2CC1C (stereo not drawn) -5.55%
COc1ccccc1N(C)C(=O)c1cc(S(=O)(=O)N2CCc3ccccc32)cn1C -2.97%
O=C(NC1CCCCC1)C1CCC(CNS(=O)(=O)c2ccccc2)CC1 (stereo not drawn) -2.41%
O=C(CCN1C(=O)[C@@H]2Cc3ccccc3CN2C1=O)NCCc1ccccc1 -2.71%
Cc1ccc(C(C(=O)NCc2ccco2)N(CC2CCCO2)C(=O)Cn2nnc3ccccc32)cc1 (stereo not drawn) -1.09%
CCN(CC)Cc1csc2ccc(Br)cc12 -8.32%
O=C(NC(=S)N1CCCCC1c1cccnc1)c1ccccc1 (stereo not drawn) 5.16%
Cc1ccc(S(=O)(=O)N(Cc2ccccc2)c2ccccn2)cc1[N+](=O)[O-] -10.1%
Cc1ccc(OCC(=O)N2CCN(S(=O)(=O)c3ccc(Cl)s3)CC2)cc1C 6.01%
CC(N)C12CC3CC(CC(O)(C3)C1)C2 (stereo not drawn) -3.44%
CCn1c(CNC(=O)c2ccco2)nnc1SCC(=O)Nc1cccc(F)c1 -8.95%
CC(C)(C)OC(=O)C[C@@H]1C/C=C\C[C@H](CC(=O)N[C@@H](CO)Cc2ccccc2)C(=O)N[C@H](Cc2ccccc2)COC1=O -0.44%
COc1ccccc1-n1c(SCC(=O)O)nc2sc3c(c2c1=O)CCC3 1.79%
CCN(C[C@H]1N[C@@](CC)(C(=O)OC)[C@H]2C(=O)N(C)C(=O)[C@@H]12)C(=O)Nc1ccc(F)cc1 -0.26%
CSCC(=O)N1CCCC(C(=O)c2cc(F)ccc2F)C1 (stereo not drawn) -4.39%
COC(=O)c1sc(SC)c(S(=O)(=O)C(C)C)c1N/N=C(\C#N)S(=O)(=O)c1ccccn1 3.1%
CCN(CC(=O)Nc1c(F)cccc1F)C(=O)c1ccc(Sc2nncn2C)c([N+](=O)[O-])c1 0.28%
COc1cc(OC)c(NC(=O)C2CCCN2C(=O)OCc2ccccc2)cc1Cl (stereo not drawn) 2.68%
CN(CC(=O)Nc1c(Cl)cccc1Cl)C(=O)CNC(=O)C1CCCCC1 7.43%
COc1ccc(S(=O)(=O)N2CCN(CC(=O)N3CCNC3=O)CC2)cc1OC 2.2%
COc1ccc(OCC(=O)NCCS(=O)(=O)N2CCN(c3ccc(F)cc3)CC2)cc1 5.36%
CCCCCCCCN1C(=O)[C@H](CC(=O)NCC23CC4CC(CC(C4)C2)C3)C[C@@]2(C(=O)OC)CCCCC=C12 -2.23%
CCCC(CNC(=O)COC(=O)C1=NNC(=O)CC1)c1ccc(Cl)cc1Cl (stereo not drawn) 8.77%
COCCCNC(=O)C1CC(=O)N(c2ccc(C)cc2)C1 (stereo not drawn) -2.16%
NC(=O)C1=C[C@@H](c2ccc3c(c2)OCO3)C[C@@H](OCCCCO)O1 -3.38%
O=C1COc2ccc(C(=O)COC(=O)c3ccccc3Cl)cc2N1 -8.98%
CCOc1ccc(CCNC(=O)C(CC)n2nc(C)n3c(cc4sccc43)c2=O)cc1OCC (stereo not drawn) -4.37%
O=C(CSc1nc2ncccc2[nH]1)Nc1ccc2c(c1)OCCO2 -2.19%
Cc1ccc(Br)c(NS(=O)(=O)c2cccc(C(=O)N3CCNC(=O)C3)c2)c1 -1.57%
COCCNC(=O)c1onc(CSc2cccc(C)c2)c1C(=O)O -3.85%
CC1CN(CCCOc2ccccc2-c2ccccc2)CC(C)O1 (stereo not drawn) 0.63%
O=C(O)c1n[nH]nc1-c1ccccc1 3.89%
COc1ccc(C(C(=O)NC2CCCCC2)N(C(=O)c2snc(C(N)=O)c2N)c2ccccc2OC)cc1 (stereo not drawn) -2.86%
CC(CCc1ccccc1)NC(=O)COC(=O)c1ccc(F)cc1 (stereo not drawn) -4.05%
CC(=O)NC(c1ccccc1)c1nc(-c2cccc(C(C)C)c2)cs1 (stereo not drawn) -1.15%
C[C@@H]1CC[C@]2(O[C@@H](CCO)C[C@H](O)[C@H]2O)O1 3.31%
CC(=O)N1CCN(CCN=CC2=C(O)CC(C)(C)CC2=O)CC1 -3.36%
COc1ccc(/C=N/NC(=O)C(C)N(c2ccc(OC)cc2)S(C)(=O)=O)cc1 (stereo not drawn) -7.14%
COC(=O)c1ccc(Oc2nc(NC(C)C)nc(SC)n2)cc1 2.31%
CN1CCN(S(=O)(=O)c2ccc(Nc3ccc(F)cc3)nc2)CC1 11.7%
Cc1ccccc1N(C(=O)CNC(=O)c1cccs1)C(C(=O)NC1CCCC1)c1ccncc1 (stereo not drawn) 5.18%
CCN(CC)S(=O)(=O)c1cc([N+](=O)[O-])ccc1N=Nc1c(O)n(C)c2ccccc12 -2.02%
CN(C)CCCN1C(=O)CSC1c1ccc([N+](=O)[O-])cc1 (stereo not drawn) 8.84%
COc1ccc2c(-c3ccccc3)cc(SCC(=O)N(C)C3CCS(=O)(=O)C3)nc2c1 (stereo not drawn) -0.41%
COc1ccc2c(c1OC)C(=O)OC2Nc1nc(-c2ccccc2)cs1 (stereo not drawn) 4.62%
CN(C)c1ccc(/C=N/NC(=O)c2ccc(Cn3cc(Br)cn3)o2)cc1 -6.88%
Cc1cccc(-n2nc3c(c2NC(=O)c2cc4ccccc4o2)CS(=O)(=O)C3)c1 0.74%
CCOC(=O)c1cnc2c(c(C)nn2CC)c1Cl 0.72%
O=C(NNS(=O)(=O)c1ccc(Cl)cc1)C1CCN(Cc2ccccc2)CC1 -22.7%
COCCCNCC(=O)Nc1sc(C)c(C)c1C(=O)OC 12.8%
O=C(COC(=O)/C=C/c1ccc(OC(F)F)cc1)NC1CCCCC1 -3.38%
CSc1ncc(C(=O)NCCCc2ccccc2)c(C)n1 -2.95%
Cc1cc(C)nc(SCc2nnc(SCC(=O)Nc3ncc(C)s3)n2Cc2ccco2)n1 -4.62%
COC(=O)CN(C(=S)Nc1ccc(Cl)cc1)C1CC(=O)N(c2ccc(OC)cc2)C1=O (stereo not drawn) -18.4%
O=C(CNc1cccc(S(=O)(=O)N2CCCCC2)c1)Nc1ccccc1F 2.99%
CC(=O)c1cnn(-c2cc(Oc3ccc(F)cc3)ncn2)c1C 0.64%
CCC(NC(=O)c1ccccc1NC(=O)c1ccccc1)C(=O)NNC(=O)CSc1nc2ccccc2o1 (stereo not drawn) -8.71%
S=C(Nc1ccc(Br)cc1Cl)N1CCC2(CC1)OCCO2 -0.18%
COc1ccc(C(C(=O)NCC2CCCO2)N(C(=O)Cn2nnc3ccccc32)c2ccc(NC(C)=O)cc2)cc1OC (stereo not drawn) 5.16%
COc1ccc(NC(=O)C(C)SCc2ccccc2)cc1 (stereo not drawn) 3.94%
c1ccc(CCc2ccccn2)cc1 -5.1%
CCOc1ccc(S(=O)(=O)N2CCCC(C(=O)N3CCC(C(N)=O)CC3)C2)cc1Cl (stereo not drawn) 5.31%
CCc1c(C)sc(NC(=O)c2cccs2)c1C(N)=O -8.58%
COc1ccccc1-c1n[nH]nc1C1=CC(=O)CC(C)(C)C1 -0.48%
Cc1ccc(C)c(OCc2cc(C(=O)N3CCN(c4cnccn4)CC3)no2)c1 -8.08%
